Measured values taken from ChEMBL document CHEMBL5653631, “A Potent and Selective ULK1 Inhibitor Suppresses Autophagy and Sensitizes Cancer Cells to Nutrient Stress” (iScience, 2018).
Each block holds one compound with its values, some of them ahead of it.

What was measured:
[1] = biological target: Cyclin-dependent kinase 9 (Homo sapiens) (UniProt P50750); experiment: Inhibition of human recombinant CDK9 at 500 nM in presence of ATP by radiometric assay relative to control
[2] = biological target: Serine/threonine-protein kinase ATR (Homo sapiens) (UniProt Q13535); experiment: Inhibition of human recombinant ATR at 500 nM in presence of ATP by radiometric assay relative to control
In short: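 Panel of 327 recombinant human kinases, each assayed in vitro by radiometric activity assay in duplicate at a single inhibitor concentration per compound, chosen with reference to its ULK1 inhibition. Activity remaining was expressed as percent of vehicle control, and percent inhibition was calculated as 100 minus percent activity remaining.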

[3] = biological target: 3-phosphoinositide-dependent protein kinase 1 (Homo sapiens) (UniProt O15530); experiment: Inhibition of human recombinant PDK1 at 500 nM related to control ULK1
[4] = biological target: Tyrosine-protein kinase Lck (Homo sapiens) (UniProt P06239); experiment: Inhibition of human recombinant LCK at 500 nM in presence of ATP by radiometric assay relative to control
[5] = biological target: RAC-alpha serine/threonine-protein kinase (Homo sapiens) (UniProt P31749); experiment: Inhibition of human recombinant AKT1 at 15 nM related to control ULK1
[6] = biological target: T1, Serine/threonine-protein kinase DCLK2 (Homo sapiens) (UniProt Q8N568); experiment: Inhibition of human recombinant DCAMKL2 at 15 nM in presence of ATP by radiometric assay relative to control
T1 sequence (whole entry): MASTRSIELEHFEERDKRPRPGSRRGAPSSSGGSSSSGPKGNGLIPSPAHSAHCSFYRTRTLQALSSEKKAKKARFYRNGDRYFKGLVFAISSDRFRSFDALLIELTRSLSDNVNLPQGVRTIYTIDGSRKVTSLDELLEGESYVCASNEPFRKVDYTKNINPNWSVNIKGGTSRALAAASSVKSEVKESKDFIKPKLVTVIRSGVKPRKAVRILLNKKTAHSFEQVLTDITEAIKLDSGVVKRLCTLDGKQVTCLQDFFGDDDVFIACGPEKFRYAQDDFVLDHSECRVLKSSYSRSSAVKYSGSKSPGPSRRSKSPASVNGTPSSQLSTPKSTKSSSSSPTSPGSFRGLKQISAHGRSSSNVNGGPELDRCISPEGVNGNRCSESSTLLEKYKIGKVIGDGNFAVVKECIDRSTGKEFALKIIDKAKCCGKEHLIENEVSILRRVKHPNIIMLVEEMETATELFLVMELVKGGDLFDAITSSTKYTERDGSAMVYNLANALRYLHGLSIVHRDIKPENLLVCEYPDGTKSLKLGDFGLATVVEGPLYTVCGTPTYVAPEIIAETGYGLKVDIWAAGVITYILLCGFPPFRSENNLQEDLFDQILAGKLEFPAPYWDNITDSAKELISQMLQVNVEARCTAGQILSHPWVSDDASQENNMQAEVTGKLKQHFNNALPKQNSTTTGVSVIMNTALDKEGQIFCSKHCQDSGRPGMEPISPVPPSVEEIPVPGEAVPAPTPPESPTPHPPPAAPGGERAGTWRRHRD

[7] = biological target: T2, Homeodomain-interacting protein kinase 4 (Homo sapiens) (UniProt Q8NE63); experiment: Inhibition of human recombinant HIPK4 at 15 nM related to control ULK1
T2 sequence (whole entry): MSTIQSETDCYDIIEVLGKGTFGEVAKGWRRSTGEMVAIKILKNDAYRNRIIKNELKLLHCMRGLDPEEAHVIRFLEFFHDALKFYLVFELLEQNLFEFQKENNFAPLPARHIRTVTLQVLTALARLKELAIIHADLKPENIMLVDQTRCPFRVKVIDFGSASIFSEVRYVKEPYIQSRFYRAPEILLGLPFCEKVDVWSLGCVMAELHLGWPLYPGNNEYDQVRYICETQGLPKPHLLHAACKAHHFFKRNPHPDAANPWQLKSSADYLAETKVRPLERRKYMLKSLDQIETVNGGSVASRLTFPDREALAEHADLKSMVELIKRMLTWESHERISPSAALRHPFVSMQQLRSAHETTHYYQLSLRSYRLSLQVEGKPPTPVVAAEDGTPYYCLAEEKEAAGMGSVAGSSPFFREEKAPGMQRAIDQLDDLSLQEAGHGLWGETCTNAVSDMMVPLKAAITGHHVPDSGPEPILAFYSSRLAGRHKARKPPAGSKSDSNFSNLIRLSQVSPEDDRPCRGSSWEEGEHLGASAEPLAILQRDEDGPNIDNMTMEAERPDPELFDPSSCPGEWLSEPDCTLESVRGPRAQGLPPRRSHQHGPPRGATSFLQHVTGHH

[8] = biological target: TRAF2 and NCK-interacting protein kinase (Homo sapiens) (UniProt Q9UKE5); experiment: Inhibition of human recombinant TNIK at 15 nM related to control ULK1
[9] = biological target: Wee1-like protein kinase 2 (Homo sapiens) (UniProt P0C1S8); experiment: Inhibition of human recombinant Wee1B at 15 nM in presence of ATP by radiometric assay relative to control
[10] = biological target: Cyclin-dependent kinase 7 (Homo sapiens) (UniProt P50613); experiment: Inhibition of human recombinant CDK7 at 15 nM in presence of ATP by radiometric assay relative to control
[11] = biological target: T3, Serine/threonine-protein kinase STK11 (Homo sapiens) (UniProt Q15831); experiment: Inhibition of human recombinant LKB1 at 15 nM related to control ULK1
T3 sequence (whole entry): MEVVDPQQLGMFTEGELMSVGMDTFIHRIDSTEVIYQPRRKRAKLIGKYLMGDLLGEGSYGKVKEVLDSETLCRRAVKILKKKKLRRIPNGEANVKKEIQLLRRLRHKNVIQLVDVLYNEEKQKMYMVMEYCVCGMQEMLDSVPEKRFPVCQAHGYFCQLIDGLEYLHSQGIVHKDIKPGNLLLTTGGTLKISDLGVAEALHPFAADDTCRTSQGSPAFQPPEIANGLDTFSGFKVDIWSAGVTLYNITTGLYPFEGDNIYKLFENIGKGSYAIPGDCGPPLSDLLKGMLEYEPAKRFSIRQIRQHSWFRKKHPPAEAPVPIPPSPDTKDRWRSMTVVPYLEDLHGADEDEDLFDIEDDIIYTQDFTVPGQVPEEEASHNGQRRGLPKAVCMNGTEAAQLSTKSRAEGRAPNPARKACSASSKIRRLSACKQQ

[12] = biological target: Dual specificity mitogen-activated protein kinase kinase 2 (Homo sapiens) (UniProt P36507); experiment: Inhibition of human recombinant MAP2K2 at 40 nM related to control ULK1
[13] = biological target: Mitogen-activated protein kinase 14 (Homo sapiens) (UniProt Q16539); experiment: Inhibition of human recombinant p38alpha at 40 nM related to control ULK1
Sequence of Mitogen-activated protein kinase 14 (Homo sapiens) (Q16539 whole entry): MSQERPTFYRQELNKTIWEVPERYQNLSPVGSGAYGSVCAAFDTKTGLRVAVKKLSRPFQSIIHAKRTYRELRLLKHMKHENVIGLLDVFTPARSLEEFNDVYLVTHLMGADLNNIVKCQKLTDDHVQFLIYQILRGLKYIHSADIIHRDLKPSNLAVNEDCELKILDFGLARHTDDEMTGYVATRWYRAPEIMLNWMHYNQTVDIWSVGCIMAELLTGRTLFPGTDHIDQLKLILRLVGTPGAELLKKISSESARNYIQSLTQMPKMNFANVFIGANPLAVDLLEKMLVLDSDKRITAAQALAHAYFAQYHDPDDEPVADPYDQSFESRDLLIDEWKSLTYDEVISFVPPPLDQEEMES

Sequence of Cyclin-dependent kinase 9 (Homo sapiens) (P50750 whole entry): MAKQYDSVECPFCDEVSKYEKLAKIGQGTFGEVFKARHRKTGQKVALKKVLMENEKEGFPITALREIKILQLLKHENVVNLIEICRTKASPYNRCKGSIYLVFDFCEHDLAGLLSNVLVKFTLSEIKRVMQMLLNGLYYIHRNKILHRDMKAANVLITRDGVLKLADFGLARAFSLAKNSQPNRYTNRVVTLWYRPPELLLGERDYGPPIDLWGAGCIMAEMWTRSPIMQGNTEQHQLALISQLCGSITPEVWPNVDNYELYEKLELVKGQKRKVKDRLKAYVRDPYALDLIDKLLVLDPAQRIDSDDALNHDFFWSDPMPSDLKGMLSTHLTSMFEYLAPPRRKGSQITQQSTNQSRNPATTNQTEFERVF
Sequence of 3-phosphoinositide-dependent protein kinase 1 (Homo sapiens) (O15530 whole entry, looked up): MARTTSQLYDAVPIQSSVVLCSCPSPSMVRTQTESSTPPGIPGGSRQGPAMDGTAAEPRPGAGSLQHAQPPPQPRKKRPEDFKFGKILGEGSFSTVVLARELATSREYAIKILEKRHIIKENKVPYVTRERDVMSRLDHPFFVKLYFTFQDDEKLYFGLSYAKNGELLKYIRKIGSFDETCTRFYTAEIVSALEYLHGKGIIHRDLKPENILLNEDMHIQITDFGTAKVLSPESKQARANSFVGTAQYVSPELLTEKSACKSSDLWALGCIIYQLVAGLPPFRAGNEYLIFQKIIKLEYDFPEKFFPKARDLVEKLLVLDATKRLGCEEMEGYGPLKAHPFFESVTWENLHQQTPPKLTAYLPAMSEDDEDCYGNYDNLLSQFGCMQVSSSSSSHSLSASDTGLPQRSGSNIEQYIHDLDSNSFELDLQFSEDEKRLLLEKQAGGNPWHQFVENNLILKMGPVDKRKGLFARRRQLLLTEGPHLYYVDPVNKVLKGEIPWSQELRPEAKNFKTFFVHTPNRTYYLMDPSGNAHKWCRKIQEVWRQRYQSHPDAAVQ
Sequence of TRAF2 and NCK-interacting protein kinase (Homo sapiens) (Q9UKE5 whole entry, looked up): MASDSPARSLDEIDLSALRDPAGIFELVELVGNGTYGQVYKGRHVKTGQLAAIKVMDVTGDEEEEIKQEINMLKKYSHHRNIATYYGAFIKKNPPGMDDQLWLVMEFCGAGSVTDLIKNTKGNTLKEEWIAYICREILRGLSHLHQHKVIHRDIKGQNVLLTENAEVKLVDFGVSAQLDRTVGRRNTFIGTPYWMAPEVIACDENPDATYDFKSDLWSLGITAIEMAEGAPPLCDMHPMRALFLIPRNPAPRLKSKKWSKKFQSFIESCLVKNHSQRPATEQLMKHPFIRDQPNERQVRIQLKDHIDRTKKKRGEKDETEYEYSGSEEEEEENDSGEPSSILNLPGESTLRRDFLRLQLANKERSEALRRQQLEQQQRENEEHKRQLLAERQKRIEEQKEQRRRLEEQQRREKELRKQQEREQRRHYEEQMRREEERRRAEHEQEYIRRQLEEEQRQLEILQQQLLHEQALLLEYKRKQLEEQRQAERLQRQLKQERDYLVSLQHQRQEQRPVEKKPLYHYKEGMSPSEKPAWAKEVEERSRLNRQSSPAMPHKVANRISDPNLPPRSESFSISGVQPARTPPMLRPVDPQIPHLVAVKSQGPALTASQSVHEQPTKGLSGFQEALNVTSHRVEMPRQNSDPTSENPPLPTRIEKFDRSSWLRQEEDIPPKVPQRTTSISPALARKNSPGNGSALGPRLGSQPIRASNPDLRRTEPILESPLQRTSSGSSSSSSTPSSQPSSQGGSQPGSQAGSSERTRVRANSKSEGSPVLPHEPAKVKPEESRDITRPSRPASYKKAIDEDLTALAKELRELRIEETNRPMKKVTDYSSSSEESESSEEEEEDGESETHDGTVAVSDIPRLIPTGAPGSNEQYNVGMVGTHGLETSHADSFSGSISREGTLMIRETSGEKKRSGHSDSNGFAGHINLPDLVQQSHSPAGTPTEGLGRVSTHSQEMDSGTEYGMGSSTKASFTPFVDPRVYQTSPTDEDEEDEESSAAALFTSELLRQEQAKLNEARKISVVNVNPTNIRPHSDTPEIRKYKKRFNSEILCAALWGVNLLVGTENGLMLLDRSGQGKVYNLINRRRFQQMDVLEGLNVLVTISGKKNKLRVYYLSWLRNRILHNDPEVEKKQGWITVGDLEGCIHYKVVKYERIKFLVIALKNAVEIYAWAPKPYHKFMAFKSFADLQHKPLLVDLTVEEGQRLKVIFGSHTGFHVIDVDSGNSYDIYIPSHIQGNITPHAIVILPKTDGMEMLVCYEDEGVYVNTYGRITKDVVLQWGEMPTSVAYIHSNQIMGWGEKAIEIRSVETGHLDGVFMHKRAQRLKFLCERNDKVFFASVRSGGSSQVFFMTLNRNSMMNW
Sequence of Wee1-like protein kinase 2 (Homo sapiens) (P0C1S8 whole entry, looked up): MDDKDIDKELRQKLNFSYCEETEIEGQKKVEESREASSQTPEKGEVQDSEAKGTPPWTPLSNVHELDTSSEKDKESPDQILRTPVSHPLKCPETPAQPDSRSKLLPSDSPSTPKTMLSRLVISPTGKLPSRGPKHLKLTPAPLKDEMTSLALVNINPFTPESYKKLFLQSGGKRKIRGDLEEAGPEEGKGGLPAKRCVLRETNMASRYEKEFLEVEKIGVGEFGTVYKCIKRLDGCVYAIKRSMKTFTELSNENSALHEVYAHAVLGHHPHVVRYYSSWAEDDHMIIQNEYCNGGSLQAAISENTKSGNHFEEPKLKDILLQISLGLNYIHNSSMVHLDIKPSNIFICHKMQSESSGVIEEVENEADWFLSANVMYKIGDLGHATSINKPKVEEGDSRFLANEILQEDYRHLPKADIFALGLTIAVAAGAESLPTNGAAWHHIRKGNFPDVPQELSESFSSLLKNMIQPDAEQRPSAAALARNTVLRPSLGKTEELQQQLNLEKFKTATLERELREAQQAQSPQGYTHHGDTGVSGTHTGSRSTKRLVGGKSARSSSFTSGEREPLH
Sequence of RAC-alpha serine/threonine-protein kinase (Homo sapiens) (P31749 whole entry): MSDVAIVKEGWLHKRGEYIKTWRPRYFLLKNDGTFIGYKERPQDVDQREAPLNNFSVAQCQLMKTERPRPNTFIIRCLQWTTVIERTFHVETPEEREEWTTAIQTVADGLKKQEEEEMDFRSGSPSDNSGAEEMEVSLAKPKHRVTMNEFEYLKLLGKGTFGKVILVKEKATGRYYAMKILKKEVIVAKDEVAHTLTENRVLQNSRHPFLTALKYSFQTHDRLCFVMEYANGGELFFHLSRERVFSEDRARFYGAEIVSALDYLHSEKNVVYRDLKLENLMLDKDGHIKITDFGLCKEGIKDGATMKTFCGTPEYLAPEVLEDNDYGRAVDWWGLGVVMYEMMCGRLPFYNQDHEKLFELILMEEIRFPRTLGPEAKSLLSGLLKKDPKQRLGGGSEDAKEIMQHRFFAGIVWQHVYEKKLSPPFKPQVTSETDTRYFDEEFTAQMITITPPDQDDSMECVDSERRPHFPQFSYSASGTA
Sequence of Dual specificity mitogen-activated protein kinase kinase 2 (Homo sapiens) (P36507 whole entry): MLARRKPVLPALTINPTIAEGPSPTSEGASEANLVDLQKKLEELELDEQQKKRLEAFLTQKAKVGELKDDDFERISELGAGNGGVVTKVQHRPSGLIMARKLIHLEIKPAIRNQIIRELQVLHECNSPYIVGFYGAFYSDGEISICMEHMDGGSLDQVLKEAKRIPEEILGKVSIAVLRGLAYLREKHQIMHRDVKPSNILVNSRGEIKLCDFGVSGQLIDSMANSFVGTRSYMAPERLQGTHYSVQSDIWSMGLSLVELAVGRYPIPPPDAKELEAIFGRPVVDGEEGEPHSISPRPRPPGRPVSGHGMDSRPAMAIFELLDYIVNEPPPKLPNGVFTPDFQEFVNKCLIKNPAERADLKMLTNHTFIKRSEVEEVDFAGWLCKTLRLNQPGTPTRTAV
Sequence of Tyrosine-protein kinase Lck (Homo sapiens) (P06239 2-509 limits assumed): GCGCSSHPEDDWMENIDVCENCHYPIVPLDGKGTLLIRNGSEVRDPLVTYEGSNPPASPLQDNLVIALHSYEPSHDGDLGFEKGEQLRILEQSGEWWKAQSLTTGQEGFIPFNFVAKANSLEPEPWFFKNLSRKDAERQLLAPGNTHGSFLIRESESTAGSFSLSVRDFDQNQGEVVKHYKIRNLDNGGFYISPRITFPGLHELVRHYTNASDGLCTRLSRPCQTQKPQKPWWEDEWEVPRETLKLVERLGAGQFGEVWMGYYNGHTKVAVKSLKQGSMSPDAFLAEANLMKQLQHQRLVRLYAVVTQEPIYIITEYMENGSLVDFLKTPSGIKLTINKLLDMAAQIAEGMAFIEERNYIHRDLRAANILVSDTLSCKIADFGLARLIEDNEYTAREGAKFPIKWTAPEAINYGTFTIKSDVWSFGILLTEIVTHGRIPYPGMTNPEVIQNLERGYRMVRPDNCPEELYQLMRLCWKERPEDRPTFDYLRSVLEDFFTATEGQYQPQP
Sequence of Cyclin-dependent kinase 7 (Homo sapiens) (P50613 whole entry): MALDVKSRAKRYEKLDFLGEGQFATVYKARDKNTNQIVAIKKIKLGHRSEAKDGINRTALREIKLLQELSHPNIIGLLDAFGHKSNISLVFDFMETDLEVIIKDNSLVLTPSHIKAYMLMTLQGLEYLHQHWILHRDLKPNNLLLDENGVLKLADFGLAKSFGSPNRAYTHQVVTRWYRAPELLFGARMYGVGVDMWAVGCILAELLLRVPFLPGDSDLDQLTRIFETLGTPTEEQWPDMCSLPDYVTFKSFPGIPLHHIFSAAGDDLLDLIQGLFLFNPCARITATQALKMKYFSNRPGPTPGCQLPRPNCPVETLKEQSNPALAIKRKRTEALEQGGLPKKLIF

- inhibition [1]: 3%
- inhibition [2]: 0%
- fold change (FC) [3]: 0.05
- inhibition [4]: 13%
Structure (SMILES): CNC(=O)c1ccccc1Oc1nc(Nc2cc(OC)c(OC)c(OC)c2)ncc1Br

- fold change (FC) [5]: 0
- inhibition [6]: 12%
- fold change (FC) [7]: 0
- fold change (FC) [8]: 0.06
- inhibition [9]: 11%
- inhibition [10]: 16%
- fold change (FC) [11]: 0
Structure (SMILES): CC(C)[C@H](NC(=O)c1cc(-c2cnn3cc(-c4ccc(OCCN5CCCCC5)cc4)cnc23)cs1)C(F)(F)F

- fold change (FC) [12]: 0
- fold change (FC) [13]: 0.01
Structure (SMILES): O=C(N[C@@H](C1CC1)C(F)(F)F)c1cc(-c2cnn3cc(-c4ccc(F)cc4)cnc23)cs1
